Assay results: ChEMBL document CHEMBL1240463, “Synthesis and biological evaluation of (+)-labdadienedial, derivatives and precursors from (+)-sclareolide” (Eur J Med Chem, 2010)
Values after ≈ are worked out from the molar mass of the structure shown. Active and inactive are the calls of the source. The rule behind the calls is not given here.

What was measured:
Fusarium oxysporum = assay: Antifungal activity against Fusarium oxysporum ATCC 48112 after 48 hrs by CLSI M38-A assay; conditions: ATCC 48112, 48 h
HeLa = assay: Cytotoxicity against human HeLa cells after 48 hrs by MTT assay; assay type: functional, cell-based
Method in brief: (§1)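 MTT colorimetric assay. HeLa (ATCC CCL-2) and Vero (ATCC CCL-81) cells were grown in MEM with 10% FBS at 37 °C, 5% CO2, then seeded at 1.5×10^4 (HeLa) or 1.25×10^4 (Vero) cells/well. Compound dilutions were added after 24 h and incubated 48 h more. Cell controls had 0.05% DMSO; vincristine was the reference. IC50 came from linear-regression dose-effect curves, mean ± S.E.M. of at least four dilutions in quadruplicate.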

Candida albicans [1] = assay: Antifungal activity against Candida albicans ATCC 10231 at 100 ug/mL after 24 hrs by AFSTEUCAST assay; assay type: functional, organism-based
Vero [2] = assay: Cytotoxicity against african green monkey Vero cells after 48 hrs by MTT assay; assay type: cell-based; conditions: Chlorocebus sabaeus
Method in brief: as §1

Candida tropicalis [3] = assay: Antifungal activity against Candida tropicalis CECT 11901 at 100 ug/mL after 24 hrs by AFSTEUCAST assay; assay type: functional, organism-based
Candida parapsilosis [4] = assay: Antifungal activity against Candida parapsilosis ATCC 22019 at 100 ug/mL after 24 hrs by AFSTEUCAST assay; assay type: functional, organism-based
Pichia kudriavzevii [5] = assay: Antifungal activity against Candida krusei ATCC 6258 at 100 ug/mL after 24 hrs by AFSTEUCAST assay; assay type: functional, organism-based
[6] = system: Trichophyton mentagrophytes; assay: Antifungal activity against Trichophyton mentagrophytes ATCC 24198 after 6 days by CLSI M38-A assay; conditions: ATCC 24198, 6 days
Vero [7] = assay: Selectivity index, ratio of IC50 for green monkey Vero cells over IC50 for human HeLa cells; assay type: functional
Method in brief: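 Selectivity index is the Vero IC50 divided by the HeLa IC50. Both IC50s come from the 48 h MTT assay, each from linear-regression dose-effect curves.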

Aspergillus fumigatus = assay: Antifungal activity against Aspergillus fumigatus ATCC 204305 after 48 hrs by CLSI M38-A assay; conditions: ATCC 204305, 48 h
Trichophyton rubrum = assay: Antifungal activity against Trichophyton rubrum ATCC 28188 after 6 days by CLSI M38-A assay; conditions: ATCC 28188, 6 days
Aspergillus terreus = assay: Antifungal activity against Aspergillus terreus CDC 317 at 100 ug/mL after 48 hrs by CLSI M38-A assay
Aspergillus flavus = assay: Antifungal activity against Aspergillus flavus ATCC 204304 at 100 ug/mL after 48 hrs by CLSI M38-A assay
Human alphaherpesvirus 1 = assay: Antiviral activity against HSV1 infected in Vero cells assessed reduction factor at 12.5 ug/ml after 36 hrs by end-point titration technique relative to control; assay type: functional
Method in brief: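 HSV-1 (CDC) end-point titration on Vero cells. Two-fold compound dilutions were mixed with one infection dose of virus (TCID50/0.1 mL) for 0.5 h at 37 °C. The mixture was added to confluent monolayers and incubated 36 h at 37 °C, 5% CO2. Reduction factor is the virus titer without compound divided by the titer with compound.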

B16 = assay: Cytotoxicity against mouse B16 cells; assay type: functional, cell-based
P388 = assay: Cytotoxicity against mouse P388 cells; assay type: functional, cell-based
Pichia kudriavzevii [8] = assay: Antifungal activity against Candida krusei ATCC 6258 at 6.25 ug/mL after 24 hrs by AFSTEUCAST assay; assay type: functional, organism-based
Candida parapsilosis [9] = assay: Antifungal activity against Candida parapsilosis ATCC 22019 at 6.25 ug/mL after 24 hrs by AFSTEUCAST assay; assay type: functional, organism-based
KB = assay: Cytotoxicity against human KB cells; assay type: functional; conditions: read-out: ED50 (the source's name)
Candida tropicalis [10] = assay: Antifungal activity against Candida tropicalis CECT 11901 at 12.5 ug/mL after 24 hrs by AFSTEUCAST assay; assay type: functional, organism-based
SNU1 = assay: Cytotoxicity against human SNU1 cells; assay type: functional, cell-based
Candida albicans [11] = assay: Antifungal activity against Candida albicans ATCC 10231 at 12.5 ug/mL after 24 hrs by AFSTEUCAST assay; assay type: functional, organism-based

## C=C1CC[C@H]2C(C)(C)CCC[C@]2(C)[C@H]1CC(=O)N(C)OC
Fusarium oxysporum
  MIC: > 100 µg/mL
HeLa
  IC50: 11.7 µg/mL (≈ 39.9 µM)
Candida albicans [1]
  Activity: inactive
Vero [2]
  IC50: 31.5 µg/mL (≈ 107 µM)
Candida tropicalis [3]
  Activity: inactive
Candida parapsilosis [4]
  Activity: inactive
Pichia kudriavzevii [5]
  Activity: inactive
[6]
  MIC: 19.8 µg/mL (≈ 67.5 µM)
Vero [7]
  Selectivity Index: 2.69
Aspergillus fumigatus
  MIC: > 100 µg/mL
Trichophyton rubrum
  MIC: 50 µg/mL (≈ 170 µM)

## C[C@@H]1[C@H](O)[C@@H](C)/C=C/C=C/C=C/C=C/C=C/C=C/C=C/[C@H](O[C@@H]2O[C@H](C)[C@@H](O)[C@H](N)[C@@H]2O)C[C@@H]2O[C@](O)(C[C@@H](O)C[C@@H](O)[C@H](O)CC[C@@H](O)C[C@@H](O)CC(=O)O[C@H]1C)C[C@H](O)[C@H]2C(=O)O [AMPHOTERICIN B]
Aspergillus fumigatus
  MIC: 2 µg/mL (≈ 2.16 µM)

## CCC(C)n1ncn(-c2ccc(N3CCN(c4ccc(OCC5COC(Cn6cncn6)(c6ccc(Cl)cc6Cl)O5)cc4)CC3)cc2)c1=O (stereo not given) [ITRACONAZOLE]
Aspergillus fumigatus
  MIC: 0.17 µg/mL (≈ 0.241 µM)

## CON(C)C(=O)C[C@H]1[C@@]2(C)CCCC(C)(C)[C@@H]2CC[C@]1(C)O [WEINREB'S AMIDE]
Fusarium oxysporum
  MIC: > 100 µg/mL
HeLa
  IC50: 66.8 µg/mL (≈ 214 µM)
Candida albicans [1]
  Activity: inactive
Vero [2]
  IC50: 82 µg/mL (≈ 263 µM)
Candida tropicalis [3]
  Activity: inactive
Candida parapsilosis [4]
  Activity: inactive
Aspergillus terreus
  Activity: inactive
Pichia kudriavzevii [5]
  Activity: inactive
[6]
  MIC: 39.7 µg/mL (≈ 127 µM)
Vero [7]
  Selectivity Index: 1.23
Aspergillus fumigatus
  MIC: 50 µg/mL (≈ 161 µM)
Trichophyton rubrum
  MIC: 50 µg/mL (≈ 161 µM)
Aspergillus flavus
  Activity: inactive

## CN(C/C=C/C#CC(C)(C)C)Cc1cccc2ccccc12 [TERBINAFINE]
[6]
  MIC: 0.0312 µg/mL (≈ 0.107 µM)
Trichophyton rubrum
  MIC: < 0.078 µg/mL

## C=C1CC[C@H]2C(C)(C)CCC[C@]2(C)[C@H]1C/C=C(\CO)CCO
Fusarium oxysporum
  MIC: > 100 µg/mL
HeLa
  IC50: 91 µg/mL (≈ 297 µM)
Candida albicans [1]
  Activity: inactive
Vero [2]
  IC50: 38 µg/mL (≈ 124 µM)
Candida tropicalis [3]
  Activity: inactive
Candida parapsilosis [4]
  Activity: inactive
Pichia kudriavzevii [5]
  Activity: inactive
[6]
  MIC: > 100 µg/mL
Vero [7]
  Selectivity Index: 0.42
Aspergillus fumigatus
  MIC: > 100 µg/mL
Trichophyton rubrum
  MIC: > 100 µg/mL

## C=C1CC[C@H]2C(C)(C)CCC[C@]2(C)[C@H]1C/C=C(\C=O)CC=O (mixture of isomers) [LABDADIENEDIAL]
Fusarium oxysporum
  MIC: 19.8 µg/mL
Human alphaherpesvirus 1
  Activity: 100
B16
  IC50: 41.2 µg/mL
P388
  IC50: 4.1 µg/mL
Pichia kudriavzevii [8]
  Activity: Active
HeLa
  IC50: 19.5 µg/mL
Candida albicans [1]
  Activity: Active
Candida parapsilosis [9]
  Activity: Active
Vero [2]
  IC50: 13.1 µg/mL
KB
  EC50: 40 µg/mL
Candida tropicalis [10]
  Activity: Active
Candida tropicalis [3]
  Activity: Active
Candida parapsilosis [4]
  Activity: Active
Aspergillus terreus
  Activity: inactive
Pichia kudriavzevii [5]
  Activity: Active
[6]
  MIC: 1.24 µg/mL
Vero [7]
  Selectivity Index: 0.67
Aspergillus fumigatus
  MIC: 79.4 µg/mL
SNU1
  IC50: 12 µg/mL
Trichophyton rubrum
  MIC: 0.62 µg/mL
Candida albicans [11]
  Activity: Active
Aspergillus flavus
  Activity: inactive

## C=C1CCC2C(C)(C)CCC[C@]2(C)[C@H]1CC=O (stereo not given in full)
Fusarium oxysporum
  MIC: > 100 µg/mL
B16
  IC50: 30.8 µg/mL (≈ 131 µM)
P388
  IC50: 0.16 µg/mL (≈ 0.683 µM)
HeLa
  IC50: 2.6 µg/mL (≈ 11.1 µM)
Candida albicans [1]
  Activity: inactive
Vero [2]
  IC50: 10.7 µg/mL (≈ 45.7 µM)
Candida tropicalis [3]
  Activity: inactive
Candida parapsilosis [4]
  Activity: inactive
Pichia kudriavzevii [5]
  Activity: inactive
[6]
  MIC: 31.5 µg/mL (≈ 134 µM)
Vero [7]
  Selectivity Index: 4.11
Aspergillus fumigatus
  MIC: > 100 µg/mL
SNU1
  IC50: 3.9 µg/mL (≈ 16.6 µM)
Trichophyton rubrum
  MIC: 31.5 µg/mL (≈ 134 µM)

## C=C1CC[C@H]2C(C)(C)CCC[C@]2(C)[C@H]1C/C=C(/CC(=O)O)C(=O)O
Fusarium oxysporum
  MIC: > 100 µg/mL
HeLa
  IC50: 84.5 µg/mL (≈ 253 µM)
Candida albicans [1]
  Activity: inactive
Vero [2]
  IC50: 39 µg/mL (≈ 117 µM)
Candida tropicalis [3]
  Activity: inactive
Candida parapsilosis [4]
  Activity: inactive
Pichia kudriavzevii [5]
  Activity: inactive
[6]
  MIC: > 100 µg/mL
Vero [7]
  Selectivity Index: 0.46
Aspergillus fumigatus
  MIC: > 100 µg/mL
Trichophyton rubrum
  MIC: > 100 µg/mL

## C=C1CC[C@H]2C(C)(C)CCC[C@]2(C)[C@H]1C/C=C(/CC(=O)OC)C(=O)OC
Fusarium oxysporum
  MIC: > 100 µg/mL
HeLa
  IC50: 14.5 µg/mL (≈ 40 µM)
Candida albicans [1]
  Activity: inactive
Vero [2]
  IC50: 33.7 µg/mL (≈ 93 µM)
Candida tropicalis [3]
  Activity: inactive
Candida parapsilosis [4]
  Activity: inactive
Pichia kudriavzevii [5]
  Activity: inactive
[6]
  MIC: > 100 µg/mL
Vero [7]
  Selectivity Index: 2.32
Aspergillus fumigatus
  MIC: > 100 µg/mL
Trichophyton rubrum
  MIC: > 100 µg/mL

## CC[C@]1(O)C[C@H]2CN(CCc3c([nH]c4ccccc34)[C@@](C(=O)OC)(c3cc4c(cc3OC)N(C=O)[C@H]3[C@@](O)(C(=O)OC)[C@H](OC(C)=O)[C@]5(CC)C=CCN6CC[C@]43[C@@H]65)C2)C1 [VINCRISTINE]
HeLa
  IC50: 0.05 µg/mL (≈ 0.0606 µM)
Vero [2]
  IC50: 1.1 µg/mL (≈ 1.33 µM)
Vero [7]
  Selectivity Index: 22
